What was measured:
Assay type in all cases: functional
Mus musculus [1] = assay: Locomotor activity was measured for 1 hour after administration of 0.1 mg/kg dihydrochloride in mice (10 mice were used)
Summary of the method: (§1)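 Male ICR mice, 5 weeks, 25–35 g, acclimated 90 min. (S)- or (R)-dihydrochloride given ip in 5% gum arabic. Methamphetamine 1 mg/kg ip in saline given 30 min later. Locomotor activity recorded afterwards and expressed relative to saline–methamphetamine controls; two-tailed Student's t-test.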

Mus musculus [2] = assay: Percentage increase of locomotor activity in mice at dose of 1 mg/kg apomorphine (11 mice were used)
Summary of the method: (§2)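 Male ICR mice, 5 weeks. Dihydrochloride given ip 30 min before apomorphine 1 mg/kg sc, the hypermotility inducer used in place of methamphetamine. Spontaneous motor activity monitored afterwards; two-tailed Student's t-test.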

Mus musculus [3] = assay: Locomotor activity was measured for 1 hour after administration of 0.3 mg/kg dihydrochloride in mice (9 mice were used); summary of the method: as §1
Mus musculus [4] = assay: Locomotor activity was measured for 1 hour after administration of 1 mg/kg dihydrochloride in mice (9 mice were used); summary of the method: as §1
Mus musculus [5] = assay: Percentage increase of locomotor activity in mice at dose of 0.1 mg/kg dihydrochloride (10 mice were used); summary of the method: as §1
Mus musculus [6] = assay: Percentage increase of locomotor activity in mice at dose of 1 mg/kg dihydrochloride (9 mice were used)
Mus musculus [7] = assay: Percentage increase of locomotor activity in mice at dose of 0.3 mg/kg dihydrochloride (9 mice were used); summary of the method: as §1
Mus musculus [8] = assay: Locomotor activity was measured for 1 hour after administration of 1 mg/kg apomorphine in mice (11 mice were used); summary of the method: as §2
Mus musculus [9] = species: Mus musculus; assay: Peroral dose required to reduce by 50% the score of excitatory behavior induced by intrathecal injection of ferrous chloride in mice; details: central, read-out: ID50 (the source's name)
Summary of the method: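 Male Slc:ICR mice, 5 weeks old, 10 per dose. Compound given orally 30 min before intrathecal 5 μL of 50 mM FeCl2 in saline (between L6 and S1). Vehicle was water, or 0.5% gum arabic suspension. Behaviour scored 0–5 (biting to death) from 15 min to 1 h. ID50 from three or four doses, relative to vehicle score.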

Mus musculus [10] = assay: Locomotor activity was measured for 1 hour after administration of 1 mg/kg of dihydrchloride in mice (15 mice were used); summary of the method: as §1
Mus musculus [11] = assay: Percentage increase of locomotor activity in mice at a dose of 3 mg/kg dihydrochloride (13 mice were used); summary of the method: as §1
Mus musculus [12] = assay: Percentage increase of locomotor activity in mice at a dose of 1 mg/kg dihydrochloride (15 mice were used); summary of the method: as §1
Mus musculus [13] = assay: Locomotor activity was measured for 1 hour after administration of 10 mg/kg of dihydrchloride in mice (16 mice were used); summary of the method: as §1
Mus musculus [14] = assay: Locomotor activity was measured for 1 hour after administration of 3 mg/kg of dihydrchloride in mice (13 mice were used); summary of the method: as §1
Mus musculus [15] = assay: Percentage increase of locomotor activity in mice at a dose of 10 mg/kg dihydrochloride (16 mice were used); summary of the method: as §1

Compound | Locomotor activity (Mus musculus [1]) | Increase (Mus musculus [2]) | Locomotor activity (Mus musculus [3]) | Locomotor activity (Mus musculus [4]) | Increase (Mus musculus [5]) | Increase (Mus musculus [6]) | Increase (Mus musculus [7]) | Locomotor activity (Mus musculus [8]) | ED50 (Mus musculus [9]) | Locomotor activity (Mus musculus [10]) | Increase (Mus musculus [11]) | Increase (Mus musculus [12]) | Locomotor activity (Mus musculus [13]) | Locomotor activity (Mus musculus [14]) | Increase (Mus musculus [15])
Cc1c(C)c2c(c(C)c1N)C[C@@](C)(CN1CCC(c3ccccc3)CC1)O2 | 2103 | 124.5% | 1102 | 773 | 113.2% | 35.1% | 54.4% | 841 | 10.8 mg/kg |  |  |  |  |  | 
Cc1c(C)c2c(c(C)c1N)C[C@](C)(CN1CCC(c3ccccc3)CC1)O2 |  |  |  |  |  |  |  |  | 11.6 mg/kg | 1472 | 169% | 129% | 889 | 1852 | 67.7%

Reference: ChEMBL document CHEMBL1129943, “5-aminocoumarans: dual inhibitors of lipid peroxidation and dopamine release with protective effects against central nervous system trauma and ischemia” (J Med Chem, 1997)
